Screening data as filed in PubChem BioAssay.
An excerpt weighted towards active compounds, which were near 2.3% of everything screened.
AP complement: orthogonal test for alternative complement pathway inhibitors | hit rate 0.08% among 62,000 | inhibition, % at 5 µM | Human serum alternative complement pathway, LPS-coated ELISA, C3 deposition; tested in compound mixtures;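 active = inhibition above 30% in each of the two pooled mixtures holding the compound, so the lower value exceeds 30%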;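 note: 0% = serum in Mg-EGTA without compound and 100% = EDTA serum blank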
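Test system: human serum alternative complement pathway, C3 deposition on LPS-coated wells; also added: Plate-bound LPS; doses: 5 µM per compound in ten-compound mixtures; schedule: 1 h at 37 °C; detection: Anti-C3 ELISA, OD 450 nm; evaluation: percent inhibition of C3 deposition onto LPS; repeats: two pool placements per compound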
tolC growth inh: blocks growth of E. coli BW25113 tolC mutant; OD615; growth inhibition, % at 10 µM (by protocol); hit rate 2.2% among 65,000; AID 573;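 active = growth inhibition at or above a cutoff equal to the mean over every tested compound plus 3 SD, cut at about 60% in these data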;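 note: growth measured after 20 h incubation at 37 °C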
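Test system: E. coli BW25113 ΔtolC::kan bacteria | Medium: Kanamycin-containing LB broth (50 µg/mL) | Dosing: One dose of 10 µM final | Times: 20 h incubation with compound, 37 °C | Detection: Optical density read at 615 nm | Read-out basis: Percent growth inhibition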
E coli WT exp: E. coli BW25113 growth inhibition, expanded screen | OD600 absorbance | growth inhibition, % at 100 µM | hit rate 0.15% among 98,000;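 active = growth inhibition above about 50% at one test dose, limit read from the data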;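 note: growth measured after 20 h incubation at 37 °C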
HePTP inh: human HePTP phosphatase inhibition; P35236; recombinant HePTP phosphatase activity, OD absorbance; inhibition, % at 20 µM; AID 521; hit rate 0.64% among 110,000; in the data active = inhibition above about 50%;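 note: plate controls were vehicle for no effect and reference inhibitor for full effect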
PLAP act: activators of human placental alkaline phosphatase | P05187 | purified PLAP enzyme, luminescent substrate read-out; active compounds read high | activation fold at 20 µM | hit rate 1.2% among 96,000; in the data active = activation fold above about 2
Target sequence (P05187 whole entry, looked up): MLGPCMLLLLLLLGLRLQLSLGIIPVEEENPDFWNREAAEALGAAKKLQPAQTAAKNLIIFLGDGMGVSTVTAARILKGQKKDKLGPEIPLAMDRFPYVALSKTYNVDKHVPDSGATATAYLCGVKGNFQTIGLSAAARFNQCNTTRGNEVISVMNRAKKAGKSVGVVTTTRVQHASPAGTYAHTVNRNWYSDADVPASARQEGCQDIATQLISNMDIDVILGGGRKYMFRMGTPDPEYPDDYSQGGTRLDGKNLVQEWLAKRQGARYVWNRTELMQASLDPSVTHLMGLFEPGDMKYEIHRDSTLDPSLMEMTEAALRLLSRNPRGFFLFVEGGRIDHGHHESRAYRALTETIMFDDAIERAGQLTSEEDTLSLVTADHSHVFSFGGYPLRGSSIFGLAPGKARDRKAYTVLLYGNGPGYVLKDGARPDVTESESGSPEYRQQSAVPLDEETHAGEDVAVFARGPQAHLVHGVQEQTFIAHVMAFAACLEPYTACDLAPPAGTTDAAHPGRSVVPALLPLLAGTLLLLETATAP
Active calls of the source: *; nt = not tested or not shown; ! = not active in a repeat.

SMILES	AP complement	tolC growth inh	E coli WT exp	HePTP inh	PLAP act
COc1cc(/C=C2/C(=O)NN(c3ccc(Cl)cc3)C2=O)ccc1O	nt	nt	nt	9	nt
CCOC(=O)c1c(-c2ccc(C)cc2)csc1NC(=O)C1CCCCC1C(=O)O (centres undefined)	nt	nt	nt	6	nt
O=C(N/N=C/c1ccc(-c2ccccc2[N+](=O)[O-])o1)c1ccc([N+](=O)[O-])cc1	nt	nt	nt	-18	nt
COc1ccc(C(=O)Nc2nc3ccccc3[nH]2)cc1S(=O)(=O)N1CCCC1	nt	nt	6	nt	2*
Cc1ccc(N2NC(=O)/C(=C/c3ccc(N(C)C)cc3)C2=O)cc1C	nt	nt	nt	-15	nt
CCOC(=O)c1ccc(N2NC(=O)/C(=C/c3ccc4c(c3)OCO4)C2=O)cc1	nt	nt	nt	100*	nt
CCn1c(SCC(=O)OC2CCCCC2)nc2ccccc2c1=O	-2	72*	12	6	1.2
Cc1n[nH]c(=S)n1/N=C/c1ccc(-c2ccccc2[N+](=O)[O-])o1	nt	nt	-1	nt	2*
O=C(CSc1nccn1-c1ccccc1)Nc1ccc2c(c1)OCO2	18	6	6	6	1.3
Cc1nnc(SCC(=O)Nc2nc(-c3ccccc3)cs2)n1N	25	-11	-2	-2	1.1
Cc1ccc2cccc(Oc3nnnn3-c3ccccc3)c2n1	6	5	5	3	0.9
COc1ccc(NS(=O)(=O)c2cccc(C(=O)N/N=C(\C)c3ccc(-n4ccnc4)cc3)c2)cc1	nt	nt	-6	nt	2.1*
Cc1nnc(NC(=O)c2c(-c3ccccc3)noc2C)s1	nt	nt	-6	nt	1.1
Cn1cc(SCC(=O)Nc2nc3ccccc3s2)c2ccccc21	23	62*	-23	7	0.9
O=C(CSc1nc2nc(-c3cccs3)cc(C(F)(F)F)c2c(=O)[nH]1)NCc1ccco1	18	91*	-13	12	1.1
NC(=S)N/N=C(\c1ccccc1)C12CC3CC(CC(C3)C1)C2	nt	nt	nt	-12	nt
CCN(CC)c1ccc(C(=O)Nc2ccccc2C(F)(F)F)cc1	nt	nt	nt	-1	nt
CCCCn1c(NC(=O)c2ccccc2Cl)c(C#N)c2nc3ccccc3nc21	9	99*	-6	1	1.4
COC(=O)C1=C(CSc2nc3ccccc3o2)NC(=O)NC1c1cc(C)ccc1C (centres undefined)	14	86*	10	5	1.1
Cc1cc(-c2ccccc2)c2nncn2n1	7	-9	6	78*!	1.1
Clc1ccc2nc(CN3CCCCC3)cn2c1	17	-13	8	-7	1
CNC(=O)CN(c1ccc(C)cc1)S(=O)(=O)c1ccc(OC)c(OC)c1	nt	nt	nt	-13	nt
O=C(Nc1ccc(NC(=O)c2ccc(-c3ccc(Br)cc3)o2)cc1)c1ccco1	nt	nt	nt	-10	nt
CC(C)C(=O)Nc1cccc(-c2nc3cc(Cl)cc(Cl)c3o2)c1	nt	nt	nt	-1	nt
Cc1ccc2[nH]c(C(=O)O)c(NC(=O)CN3CCN(c4cccc(C)c4C)CC3)c2c1	10	96*	-4	2	1.5
SMILES	AP complement	tolC growth inh	E coli WT exp	HePTP inh	PLAP act
O=C(Nc1nnc(-c2cccs2)o1)c1cccc(F)c1	-3	100*	nt	-4	nt
CN(C(=O)CN1CCC(NC(=O)C2CCCCC2)CC1)C1CCCCC1	-20	-8	-3	1	2*
COc1cc(Cc2nc3ccc(S(=O)(=O)N4CCOCC4)cc3[nH]2)cc(OC)c1OC	nt	nt	0	nt	1.6
N#CC1=C(SCC(=O)NC23CC4CC(CC(C4)C2)C3)NC(=O)C(C#N)C12CCCCC2 (centres undefined)	-1	86*	-6	-10	nt
O=C(Nc1cccc(C(=O)c2ccccc2)c1)c1ccc(Cl)cc1	nt	nt	nt	-7	nt
O=C(Nc1ccccc1N1CCCCC1)c1cccs1	20	100*	-6	5	0.8
COc1ccccc1N1CCN(C(c2ccc(Cl)cc2)c2nnnn2C(C)(C)C)CC1 (centres undefined)	-8	66*	-19	10	1.3
Clc1ccc(Sc2oc(/C=N/n3cnnc3)cc2Br)cc1	15	4	3	5	0.9
O=C1CC(O)(C(F)(F)F)Oc2c1ccc1ccccc21 (centres undefined)	-8	97*	35	4	1.1
Cc1ccc2oc(=O)n(Cc3ccccc3OC(C)C)c2c1	11	99*	4	6	1
CCCOC(=O)c1ccc(Oc2c(-c3ccc(OCC)cc3O)n[nH]c2C)cc1	6	26	13	2	2.2*
O=C1CSC(c2ccccc2F)N1Cc1ccccc1 (centres undefined)	nt	nt	nt	3	nt
O=C(c1ccc(Br)cc1)N1CCN(c2ccc(F)cc2)CC1	nt	nt	nt	-6	nt
Cc1ccc(-c2nc3ccccc3s2)cc1NC(=O)c1ccc(Br)o1	nt	nt	nt	2	nt
COc1cc(/C=C2\SC(=S)N(Cc3ccccc3)C2=O)ccc1OC(=O)C12CC3CC(CC(C3)C1)C2	nt	nt	nt	-20	nt
CSc1ccccc1NC(=O)CN(C1CCCCC1)S(C)(=O)=O	nt	nt	2	nt	2*
Cc1ccc2[nH]c3nc(N/N=C/c4cc(Br)c(O)c(Br)c4)nnc3c2c1	nt	nt	nt	2	nt
CC(C)c1ccc(-c2cc(C(=O)N3N=C(C(F)F)CC3(O)C(F)F)c3ccccc3n2)cc1 (centres undefined)	nt	nt	-15	nt	2.1*
CCn1c(C(=O)NCCCc2ccccc2)cc2sccc21	13	81*	nt	4	nt
CCOC(=O)c1c2n(c3c(NCc4ccccc4)ncnc13)CCCC2	5	8	6	6	2.5*
Cc1onc(-c2ccccc2Cl)c1C(=O)N1CCN(c2ccccc2F)CC1	nt	nt	nt	104*	nt
CC(C)(C)c1ccc(Cn2nnc3c(=O)[nH]c(C4CCN(C(=O)Cc5cccs5)CC4)nc32)cc1	11	-3	0	9	1.5
CC(=O)c1ccc(NC(=O)c2cc3nc(-c4ccc([N+](=O)[O-])cc4)cc(C(F)(F)F)n3n2)cc1	nt	nt	nt	-11	nt
Cc1nn(C(C)C(=O)NCc2ccccc2)c(C)c1[N+](=O)[O-] (centres undefined)	nt	nt	4	nt	0.9
CCn1c(CSc2nc3ccccc3[nH]2)n[nH]c1=S	0	-9	8	6	2.2*
SMILES	AP complement	tolC growth inh	E coli WT exp	HePTP inh	PLAP act
O=C(O)C1Nc2ccc([N+](=O)[O-])cc2C2C=CCC12 (centres undefined)	nt	nt	nt	104*	nt
Cn1cccc1CN1CCN(C(=O)c2cccs2)CC1	nt	nt	nt	8	nt
CCOc1ccc(CN(CCO)CCO)cc1[N+](=O)[O-]	nt	nt	9	nt	1
CC1=NN(C(=O)c2ccc(Cn3nc(C)cc3C)o2)C(O)(C(F)(F)F)C1 (centres undefined)	nt	nt	6	nt	2.2*
CCOC(=O)COc1ccc(/C=N/N(C)c2ccccc2)cc1OC	nt	nt	nt	-8	nt
O=C(c1cc2ccccc2o1)N1CCN(c2ccccc2Cl)CC1	-1	100*	-10	3	1.1
CCCCN(CCCC)S(=O)(=O)c1ccc(C(=O)Nc2nnc(CSC)o2)cc1	7	99*	8	6	1.2
Nc1c2c3c(c(Cl)ccc3[nH]c1=O)C(=O)c1ccccc1-2	nt	nt	nt	103*	nt
CC(C)OCCCn1c(=NC(=O)c2ccncc2)c(C#N)cc2c(=O)n3ccccc3nc21	38*	2	1	16	0.9
Cc1cc(C(F)(F)F)nn1CC(=O)NNC(=S)Nc1ccc(F)cc1	nt	nt	0	nt	2.8*
CC(=O)Nc1ccc(NC(=S)NC(NC(=O)c2cccc([N+](=O)[O-])c2)C(Cl)(Cl)Cl)cc1 (centres undefined)	nt	nt	nt	10	nt
Cc1ccc(/C(O)=C/C(=O)C(=O)Nc2nccs2)cc1	nt	nt	nt	-15	nt
O=C(Nc1ccc2c(c1)N(Cc1ccccc1)C(=O)c1ccccc1S2)NC1CC1	nt	nt	-3	nt	2.1*
O=C(Nc1nnc(-c2ccccc2Cl)o1)c1ccc(S(=O)(=O)N2CCCCCC2)cc1	8	100*	-3	-2	1.9
CCN(C(=O)CCc1nc(-c2ccc(OC)cc2)no1)c1cc(OC)ccc1OC	12	37	-21	1	2*
